{
  "source": "ChEMBL document CHEMBL3621143",
  "about": "“Discovery of BMS-641988, a Novel Androgen Receptor Antagonist for the Treatment of Prostate Cancer” (ACS Med Chem Lett, 2015)",
  "key": {"Cytochrome P450 2D6": {"target": "Cytochrome P450 2D6 (Homo sapiens, UniProt P10635)", "sequence (P10635 whole entry)": "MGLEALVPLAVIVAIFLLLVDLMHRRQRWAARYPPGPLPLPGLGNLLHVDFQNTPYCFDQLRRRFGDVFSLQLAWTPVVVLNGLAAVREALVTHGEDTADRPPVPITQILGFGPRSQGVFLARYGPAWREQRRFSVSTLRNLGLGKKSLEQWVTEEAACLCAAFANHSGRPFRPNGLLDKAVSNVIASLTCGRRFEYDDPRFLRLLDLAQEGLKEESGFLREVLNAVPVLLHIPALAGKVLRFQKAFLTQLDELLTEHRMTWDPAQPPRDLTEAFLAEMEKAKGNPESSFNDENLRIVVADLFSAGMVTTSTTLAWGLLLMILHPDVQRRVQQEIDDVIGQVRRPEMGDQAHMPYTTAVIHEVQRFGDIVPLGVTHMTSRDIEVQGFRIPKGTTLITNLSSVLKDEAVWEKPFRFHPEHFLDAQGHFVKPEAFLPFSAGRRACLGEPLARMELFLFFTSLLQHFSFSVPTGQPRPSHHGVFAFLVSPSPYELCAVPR", "experiment": "Inhibition of human CYP2D6", "assay_type": "ADME"}, "Hepatocyte": {"system": "Hepatocyte", "experiment": "Drug metabolism in human hepatocytes assessed per 10^6 cells", "assay_type": "ADME, cell-based", "method_in_brief": "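Metabolic rate in mouse, rat, dog, monkey and human hepatocyte incubations, expressed as pmol/min/10^6 cells.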"}, "[1]": {"experiment": "Fraction unbound in dog plasma by equilibrium dialysis method", "assay_type": "ADME, cell-free, Canis lupus familiaris", "method_in_brief": "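Plasma protein binding measured by equilibrium dialysis in mouse, rat, dog and human plasma, reported as % free.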"}, "Rattus norvegicus": {"system": "Rattus norvegicus", "experiment": "In vivo antagonist activity at androgen receptor in immature Sprague-Dawley rat prostate weight model assessed as testosterone propionate-induced weight of seminal vesicles over full body weight at 1 mg/kg, po qd administered for 4 days", "assay_type": "functional", "set-up": "scale not given: the % may be the effect or the level left", "method_in_brief": "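Immature rat prostate weight PK/PD model. Oral dosing once daily at 1 or 10 mg/kg for 4 days. Seminal vesicle weight expressed as % of full body weight, n=3, scaled so testosterone-treated control = 100% and sham = 10%.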"}, "Cytochrome P450 2C8": {"target": "T1, Cytochrome P450 2C8 (Homo sapiens, UniProt P10632)", "T1 sequence (P10632 whole entry)": "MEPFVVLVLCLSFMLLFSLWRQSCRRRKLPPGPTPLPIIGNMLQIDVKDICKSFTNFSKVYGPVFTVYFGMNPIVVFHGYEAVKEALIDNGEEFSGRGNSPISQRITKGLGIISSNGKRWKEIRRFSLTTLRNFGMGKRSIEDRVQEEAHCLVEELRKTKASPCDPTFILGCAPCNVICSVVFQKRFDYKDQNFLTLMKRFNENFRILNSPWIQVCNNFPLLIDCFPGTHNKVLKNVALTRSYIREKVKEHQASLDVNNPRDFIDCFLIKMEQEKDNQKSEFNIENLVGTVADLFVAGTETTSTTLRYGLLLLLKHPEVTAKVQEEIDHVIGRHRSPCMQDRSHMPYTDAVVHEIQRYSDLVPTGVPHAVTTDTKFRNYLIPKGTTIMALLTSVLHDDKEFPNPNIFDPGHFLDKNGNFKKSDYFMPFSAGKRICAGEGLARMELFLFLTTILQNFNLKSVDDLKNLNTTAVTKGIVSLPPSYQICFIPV", "experiment": "Inhibition of human CYP2C8", "assay_type": "ADME"}, "CWR22": {"system": "CWR22", "experiment": "Antitumor activity against human CWR22 cells in Balb/c athymic (nu/nu) mouse CWR22-BMSLD1 prostate cancer xenograft model assessed as tumor growth inhibition at 90 mg/kg, po qd administered for 45 days measured every day during compound dosing", "assay_type": "functional, organism-based", "method_in_brief": "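CWR22-BMSLD1 human prostate cancer xenograft. Oral once-daily dosing at 90 mg/kg for 45 days, or at 150 mg/kg for 35 days, with a vehicle group. Median tumor volume (mm3) tracked against days post implant.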"}, "[2]": {"experiment": "Half life in mouse at 5 mg/kg, iv and 10 mg/kg, po", "assay_type": "ADME, organism-based", "conditions": "in vivo", "method_in_brief": "(§1)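 Single IV and oral doses in mouse and rat (IV 5, PO 10 mg/kg) and dog (IV 1, PO 2 mg/kg). Half-life, clearance, AUC0-∞ (µM*h) and %F derived from the plasma profiles.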"}, "[3]": {"experiment": "AUC (0 to infinity) in dog at 2 mg/kg, po", "assay_type": "ADME, organism-based, Canis lupus familiaris", "set-up": "dose 2 mg/kg, time infinity, route oral", "conditions": "in vivo", "method_in_brief": "as §1"}, "[4]": {"experiment": "Plasma concentration in immature Sprague-Dawley rat prostate weight model at 10 mg/kg, po qd administered for 4 days measured 2 hrs post last dose on day 4", "assay_type": "ADME, organism-based", "method_in_brief": "(§2)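 Immature rat prostate weight model, oral dosing once daily at 1 or 10 mg/kg for 4 days. Plasma drug concentration (µM) measured 2 hours post-dose on day 4, n=3.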"}, "Androgen receptor": {"target": "T2, Androgen receptor (Homo sapiens, UniProt P10275)", "T2 sequence (P10275 whole entry)": "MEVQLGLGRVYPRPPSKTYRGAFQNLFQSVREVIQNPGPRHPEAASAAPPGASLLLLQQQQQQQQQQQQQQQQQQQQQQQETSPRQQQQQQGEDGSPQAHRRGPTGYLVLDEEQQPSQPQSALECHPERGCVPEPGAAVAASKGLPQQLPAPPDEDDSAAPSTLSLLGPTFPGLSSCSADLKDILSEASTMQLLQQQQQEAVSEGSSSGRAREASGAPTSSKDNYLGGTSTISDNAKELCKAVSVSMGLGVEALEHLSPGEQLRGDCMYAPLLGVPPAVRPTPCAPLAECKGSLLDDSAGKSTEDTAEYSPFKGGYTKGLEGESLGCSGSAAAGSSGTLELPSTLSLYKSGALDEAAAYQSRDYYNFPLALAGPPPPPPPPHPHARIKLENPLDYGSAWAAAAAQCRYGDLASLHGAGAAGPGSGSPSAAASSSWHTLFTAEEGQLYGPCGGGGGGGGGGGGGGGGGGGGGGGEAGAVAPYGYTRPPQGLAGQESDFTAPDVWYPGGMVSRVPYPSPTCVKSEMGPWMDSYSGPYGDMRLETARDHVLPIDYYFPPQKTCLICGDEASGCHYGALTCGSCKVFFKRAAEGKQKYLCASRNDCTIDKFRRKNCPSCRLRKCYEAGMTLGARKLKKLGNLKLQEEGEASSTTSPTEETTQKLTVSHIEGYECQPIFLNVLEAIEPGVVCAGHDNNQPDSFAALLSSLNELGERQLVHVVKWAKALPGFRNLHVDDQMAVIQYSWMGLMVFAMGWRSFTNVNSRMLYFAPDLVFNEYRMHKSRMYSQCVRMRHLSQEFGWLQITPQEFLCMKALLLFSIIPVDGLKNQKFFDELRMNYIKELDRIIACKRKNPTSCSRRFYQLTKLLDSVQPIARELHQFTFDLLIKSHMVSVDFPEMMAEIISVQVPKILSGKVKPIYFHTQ", "experiment": "Displacement of [3H]-DHT from androgen receptor in human MDA-MB-453 cells after 90 mins by TopCount analysis", "assay_type": "cell-based"}, "[5]": {"target": "T3, Nuclear receptor subfamily 1 group I member 2 (Homo sapiens, UniProt O75469)", "T3 sequence (O75469 whole entry)": "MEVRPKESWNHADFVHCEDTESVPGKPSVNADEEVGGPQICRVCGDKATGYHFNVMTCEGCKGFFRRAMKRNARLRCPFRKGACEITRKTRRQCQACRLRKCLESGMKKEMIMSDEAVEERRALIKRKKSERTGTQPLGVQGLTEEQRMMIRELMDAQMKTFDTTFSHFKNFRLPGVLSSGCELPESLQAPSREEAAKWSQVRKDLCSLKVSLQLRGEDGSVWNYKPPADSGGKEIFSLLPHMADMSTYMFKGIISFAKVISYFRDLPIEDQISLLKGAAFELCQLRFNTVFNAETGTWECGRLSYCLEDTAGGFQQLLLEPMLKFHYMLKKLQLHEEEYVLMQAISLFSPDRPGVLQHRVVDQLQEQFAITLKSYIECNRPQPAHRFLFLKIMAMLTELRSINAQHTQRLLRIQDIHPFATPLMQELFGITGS", "experiment": "Transactivation of human PXR", "assay_type": "ADME"}, "[6]": {"experiment": "AUC (0 to infinity) in rat at 5 mg/kg, iv", "assay_type": "ADME, organism-based", "set-up": "dose 5 mg/kg, route intravenous, time infinity", "conditions": "in vivo", "method_in_brief": "as §1"}, "Cytochrome P450 3A4": {"target": "Cytochrome P450 3A4 (Homo sapiens, UniProt P08684)", "sequence (P08684 whole entry)": "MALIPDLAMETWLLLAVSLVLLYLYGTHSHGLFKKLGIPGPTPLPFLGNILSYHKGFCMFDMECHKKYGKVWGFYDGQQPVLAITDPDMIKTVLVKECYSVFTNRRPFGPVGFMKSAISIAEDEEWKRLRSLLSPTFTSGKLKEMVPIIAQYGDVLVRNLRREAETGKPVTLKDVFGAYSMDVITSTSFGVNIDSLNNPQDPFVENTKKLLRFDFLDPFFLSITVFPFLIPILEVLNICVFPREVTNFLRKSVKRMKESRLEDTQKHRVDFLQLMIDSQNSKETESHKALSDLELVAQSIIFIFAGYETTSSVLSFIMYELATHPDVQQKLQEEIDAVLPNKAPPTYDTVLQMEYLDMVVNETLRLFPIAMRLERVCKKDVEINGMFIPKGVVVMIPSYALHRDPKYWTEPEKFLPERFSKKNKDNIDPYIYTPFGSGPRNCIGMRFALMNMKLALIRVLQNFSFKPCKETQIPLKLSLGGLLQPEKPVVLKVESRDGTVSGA", "experiment": "Inhibition of human CYP3A4", "assay_type": "ADME"}, "[7]": {"experiment": "Plasma concentration in immature Sprague-Dawley rat prostate weight model at 1 mg/kg, po qd administered for 4 days measured 2 hrs post last dose on day 4", "assay_type": "ADME, organism-based", "method_in_brief": "as §2"}, "LNCaP": {"system": "LNCaP", "experiment": "Cytotoxicity against human LNCAP cells", "assay_type": "functional, cell-based"}},
  "note": "The source made the active and inactive calls. The rule behind the calls is not given here.",
  "data": [
    {"smiles": "CCS(=O)(=O)N[C@@H]1C[C@]2(C)O[C@]1(C)[C@@H]1C(=O)N(c3ccc(C#N)c(C(F)(F)F)c3)C(=O)[C@@H]12", "values": [
      {"measurement": "IC50", "setting": "Cytochrome P450 2D6", "result": "> 40", "unit": "µM"},
      {"measurement": "Drug metabolism", "setting": "Hepatocyte", "result": 2, "unit": "pmol/min"},
      {"measurement": "fraction unbound", "setting": "[1]", "result": 0.165},
      {"measurement": "Activity", "setting": "Rattus norvegicus", "result": 58, "unit": "%"},
      {"measurement": "IC50", "setting": "Cytochrome P450 2C8", "result": "> 40", "unit": "µM"},
      {"measurement": "TGI", "setting": "CWR22", "result": "Active"},
      {"measurement": "half-life", "setting": "[2]", "result": 2.4, "unit": "h"},
      {"measurement": "AUC(0-inf)", "setting": "[3]", "result": 160, "unit": "µM·h"},
      {"measurement": "concentration at 2 h", "setting": "[4]", "result": 4000, "unit": "nM"},
      {"measurement": "Ki", "setting": "Androgen receptor", "result": 0.0017, "unit": "µM"},
      {"measurement": "EC50", "setting": "[5]", "result": "> 50", "unit": "µM"},
      {"measurement": "AUC(0-inf)", "setting": "[6]", "result": 31.7, "unit": "µM·h"},
      {"measurement": "IC50", "setting": "Cytochrome P450 3A4", "result": "> 40", "unit": "µM"},
      {"measurement": "concentration at 2 h", "setting": "[7]", "result": 790, "unit": "nM"},
      {"measurement": "IC50", "setting": "LNCaP", "result": 0.153, "unit": "µM"}
    ]}
  ]
}
